Data from ChEMBL document CHEMBL3259659, “Polyisoprenylated methylated protein methyl esterase: a putative biomarker and therapeutic target for pancreatic cancer” (Eur J Med Chem, 2014).
Calls of active or inactive are those of the source. No cut-off for these calls is given here.

Legend:
[1] = Lipophilicity, log D of the compound; assay type: physicochemical; conditions: octanol/water
BXPC-3 [2] = test: (§1) Cytotoxicity against human BxPC3 cells after 48 hrs by fluorescence assay; assay type: functional, cell-based
Outline: (§2)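 Cells from ATCC, kept at 37°C in 5% CO2 to about 80% confluence, trypsinized and plated at 1×10^4 cells/well in medium with 5% FBS. Treated with PCAIs 0–20 μM for 48 h. Viability by resazurin (0.02% in Dulbecco PBS, 20 μL added), fluorescence read after 2 h at ex 560/em 590 nm. EC50 by nonlinear regression of concentration-response.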

[3] = as §1; assay type: functional, cell-based; conditions: BXPC-3, 48 h; outline: as §2
MIA PaCa-2 [4] = test: (§3) Cytotoxicity against human MIAPaCa2 cells harboring K-Ras mutant oncogene after 48 hrs by fluorescence assay; assay type: functional, cell-based; outline: as §2
[5] = as §3; assay type: functional, cell-based; conditions: MIA PaCa-2, 48 h; outline: as §2
Homo sapiens = species on record: Homo sapiens; test: (§4) Inhibition of PMPMEase (unknown origin) using RD-PNB as substrate incubated for 15 mins prior to substrate addition measured after 2 hrs by RP-HPLC analysis
Outline: (§5)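 Enzyme (1 μg) preincubated 15 min with inhibitor (1–1000 μM, dissolved in water), then RD-PNB (1 mM, in DMSO) added. Incubated 2 h at 37°C in 100 mM Tris-HCl pH 7.4, stopped with methanol, centrifuged. Supernatant analysed by RP-HPLC with UV detection at 260 nm. IC50 by nonlinear regression; Ki derived from previously reported RD-PNB kinetics.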

[6] = as §4; set-up: species or system Homo sapiens; outline: as §5
BXPC-3 [7] = test: Cytotoxicity against human BxPC3 cells at 20 uM after 24 to 72 hrs by fluorescence assay; assay type: functional, cell-based
Outline: (§6)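 Same viability method: cells plated at 1×10^4 cells/well in 5% FBS medium, exposed to 20 μM PCAI for 24, 48 and 72 h. Resazurin (0.02% in Dulbecco PBS) added, fluorescence ex 560/em 590 nm read 2 h later.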

MIA PaCa-2 [8] = test: Cytotoxicity against human MIAPaCa2 cells harboring K-Ras mutant oncogene at 20 uM after 24 to 72 hrs by fluorescence assay; assay type: functional, cell-based; outline: as §6
MIA PaCa-2 [9] = test: Induction of apoptosis in human MIAPaCa2 cells harboring K-Ras mutant oncogene assessed as viable cells at 1 uM after 48 hrs by acridine orange/ethidium bromide staining-based fluorescence microscopy; assay type: functional, cell-based
Outline: (§7)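 5×10^4 MIA PaCa-2 cells cultured in chamber slide wells and treated 48 h at 0.5, 1 and 2 μM in 5% FBS. Stained with acridine orange/ethidium bromide (10 μg/mL). Imaged by fluorescence microscopy (x40 objective, 480/30 nm excitation). Green intact nuclei scored as viable; bright green fragmented nuclei as early apoptotic; orange-red condensed nuclei as apoptotic.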

MIA PaCa-2 [10] = test: Induction of apoptosis in human MIAPaCa2 cells harboring K-Ras mutant oncogene assessed as early apoptotic cells at 2 uM after 48 hrs by acridine orange/ethidium bromide staining-based fluorescence microscopy; assay type: functional, cell-based; outline: as §7
MIA PaCa-2 [11] = test: Induction of apoptosis in human MIAPaCa2 cells harboring K-Ras mutant oncogene at 0.5 to 2 uM after 48 hrs by acridine orange/ethidium bromide staining-based fluorescence microscopy; assay type: functional, cell-based; outline: as §7

Compound	logD [1]	Activity (BXPC-3 [2])	EC50 [3] [µM]	Activity (MIA PaCa-2 [4])	EC50 [5] [µM]	Activity (Homo sapiens)	Ki [6] [µM]	Activity (BXPC-3 [7])	Activity (MIA PaCa-2 [8])	Activity (MIA PaCa-2 [9])	Activity (MIA PaCa-2 [10])	Activity (MIA PaCa-2 [11])
CC(C)=CCC/C(C)=C/CC/C(C)=C/CSC[C@H](NC(=O)CCCCCN1CCCC1)C(=O)N1CCCC1	3.31	Dose-dependent effect	6.5	Dose-dependent effect	10.8	Dose-dependent effect	9.7					
CC(C)=CCC/C(C)=C/CC/C(C)=C/CSC[C@H](NC(=O)CCCCCN1CCCC1)C(=O)NC1CCCCC1	4.48	Dose-dependent effect	12.7	Dose-dependent effect	5.6	Dose-dependent effect	11.2					
CC(C)=CCC/C(C)=C/CC/C(C)=C/CSc1ccccc1C(=O)O [SALIRASIB]	3.43		> 20		> 20			inactive	inactive			
CC(C)=CCC/C(C)=C/CC/C(C)=C/CSC[C@H](NC(=O)CCCCCN1CCCC1)C(=O)NC1CCCC1	4.04	Dose-dependent effect	6.8	Dose-dependent effect	3.2	Dose-dependent effect	3.7					
CC(C)=CCC/C(C)=C/CC/C(C)=C/CSC[C@H](NC(=O)CCCCCN1CCCC1)C(=O)NC1CCCCCC1	4.93	Dose-dependent effect	5.8	Dose-dependent effect	6.8	Dose-dependent effect	11.6					
CC(C)=CCC/C(C)=C/CC/C(C)=C/CSC[C@H](NC(=O)CCCCCN1CCN(C)CC1)C(=O)N1CCCC1	3.82	Dose-dependent effect	3.2	Dose-dependent effect	6	Dose-dependent effect	20					
CC(C)=CCC/C(C)=C/CC/C(C)=C/CSC[C@H](NC(=O)CCCCCN1CCN(C)CC1)C(=O)NC1CCCCC1	4.99	Dose-dependent effect	12	Dose-dependent effect	5.9	Dose-dependent effect	16.9					
CC(C)=CCC/C(C)=C/CC/C(C)=C/CSC[C@H](NC(=O)CCCCCN1CCN(C)CC1)C(=O)NC1CCCCCCC1	5.88	Dose-dependent effect	7.5	Dose-dependent effect	2.5	Dose-dependent effect	15.2			inactive	Active	Active
CC(C)=CCC/C(C)=C/CC/C(C)=C/CSC[C@H](NC(=O)CCCCCN1CCN(C)CC1)C(=O)NC1CC1	3.66	Dose-dependent effect	6.3	Dose-dependent effect	10.4	Dose-dependent effect	13.8					
CC(C)=CCC/C(C)=C/CC/C(C)=C/CSC[C@H](NC(=O)CCCCCN1CCCC1)C(=O)N1CCCCC1	3.76	Dose-dependent effect	8.7	Dose-dependent effect	12.4	Dose-dependent effect	11					
CC(C)=CCC/C(C)=C/CC/C(C)=C/CSC[C@H](NC(=O)CCCCCN1CCCC1)C(=O)NC1CC1	3.15	Dose-dependent effect	> 20	Dose-dependent effect	> 20	Dose-dependent effect	17.5					
CC(C)=CCC/C(C)=C/CC/C(C)=C/CSC[C@H](NC(=O)CCCCCN1CCCC1)C(=O)NC1CCCCCCC1	5.37	Dose-dependent effect	4	Dose-dependent effect	1.9	Dose-dependent effect	11.9					
CC(C)=CCC/C(C)=C/CC/C(C)=C/CSc1ccccc1C(N)=O	6.03		> 20		> 20			inactive	inactive			
CC(C)=CCC/C(C)=C/CC/C(C)=C/CSC[C@H](NC(=O)CCCCCN1CCN(C)CC1)C(=O)NC1CCCC1	4.55	Dose-dependent effect	> 20	Dose-dependent effect	10.9	Dose-dependent effect	10.1					
CC(C)=CCC/C(C)=C/CC/C(C)=C/CSC[C@H](NC(=O)CCCCCN1CCN(C)CC1)C(=O)NC1CCCCCC1	5.44	Dose-dependent effect	6.2	Dose-dependent effect	2.7	Dose-dependent effect	17.6					
CC(C)=CCC/C(C)=C/CC/C(C)=C/CSC[C@H](NC(=O)CCCCCN1CCN(C)CC1)C(=O)N1CCCCC1	4.27	Dose-dependent effect	8.8	Dose-dependent effect	14.3	Dose-dependent effect	13					
